Test results reported in BindingDB's records for doi:10.1021/jm960074e (National Cancer Institute-Bethesda, 1996).

Molecular target: Integrase (Human immunodeficiency virus 1, UniProt Q7ZJM1)
Assay: Inhibitory activity against HIV-1 integrase
Procedure, shortened: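 Purified recombinant wild-type HIV-1 integrase, 200 nM final, preincubated with inhibitor for 30 min at 30 °C. Buffer: 25 mM MOPS pH 7.2, 7.5 mM MnCl2, 50 mM NaCl, 10% DMSO, 10% glycerol, BSA, DTT, 2-mercaptoethanol. Then 20 nM 5'-32P-labeled 21mer U5 duplex added for 60 min. Products run on denaturing 20% polyacrylamide gel and quantified by phosphorimager.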

Sequence of Integrase (Q7ZJM1 whole entry): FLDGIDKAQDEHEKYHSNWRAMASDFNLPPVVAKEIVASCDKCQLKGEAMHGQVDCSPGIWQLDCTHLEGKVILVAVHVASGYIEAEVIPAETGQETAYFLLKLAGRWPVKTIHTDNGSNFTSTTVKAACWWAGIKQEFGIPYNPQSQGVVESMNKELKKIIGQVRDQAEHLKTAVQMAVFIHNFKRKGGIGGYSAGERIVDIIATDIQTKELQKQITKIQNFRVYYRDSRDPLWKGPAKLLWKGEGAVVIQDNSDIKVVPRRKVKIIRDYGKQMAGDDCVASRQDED

Row | Compound | IC50
1 | O=C1C(=O)c2ccccc2C(=O)C1=C(c1ccc(Cl)cc1)c1c(O)c(O)c2ccccc2c1O [2-[4-chlorophenyl(3-hydroxy-1,4-dioxo-1,4-dihydro-2-naphthalenyl)methyl]-3-hydroxy-1,4-dihydro-1,4-naphthalenedione] | > 100 µM
2 | Cc1ccc(S(=O)(=O)NN=C(CCN2CCCC2)CC(c2ccccc2)c2c(O)c3ccccc3oc2=O)cc1 (stereo not given) [NSC-647410] | > 100 µM
3 | O=C1C(=O)C(Sc2ccccc2)C(=O)c2ccccc21 (stereo not given) [NSC-108029] | > 100 µM
4 | CCOc1ccc(C(=C2C(=O)C(=O)c3ccccc3C2=O)c2c(O)c(O)c3ccccc3c2O)cc1OC [2-[4-ethoxy-3-methoxyphenyl(3-hydroxy-1,4-dioxo-1,4-dihydro-2-naphthalenyl)methyl]-3-hydroxy-1,4-dihydro-1,4-naphthalenedione] | 100 µM
5 | O=C1Oc2ccccc2C(O)C1Cc1c(O)c2ccccc2oc1=O (stereo not given) [NSC-41834] | > 100 µM
6 | CC(=C1C(=O)C(=O)c2ccccc2C1=O)c1c(O)c(O)c2ccccc2c1O [2-hydroxy-3-[1-(3-hydroxy-1,4-dioxo-1,4-dihydro-2-naphthalenyl)ethyl]-1,4-dihydro-1,4-naphthalenedione] | > 100 µM
7 | COc1cc(C(=C2C(=O)C(=O)c3ccccc3C2=O)c2c(O)c(O)c3ccccc3c2O)cc(OC)c1OC [NSC-117278] | > 100 µM
8 | CN(C)c1ccc(C(=C2C(=O)C(=O)c3ccccc3C2=O)c2c(O)c(O)c3ccccc3c2O)cc1 [NSC-92203] | > 100 µM
9 | O=C(c1cccc([N+](=O)[O-])c1)c1c(O)c2ccccc2oc1=O [NSC-133800] | > 100 µM
10 | CC(=O)c1cccc(NC(=O)C(=O)c2c(O)c3ccccc3oc2=O)c1 [N-(3-Acetyl-phenyl)-2-(4-hydroxy-2-oxo-2H-chromen-3-yl)-2-oxo-acetamide] | > 100 µM
